The values that follow come from ChEMBL document CHEMBL4765453, “Phenanthrolinic analogs of quinolones show antibacterial activity against M. tuberculosis” (Eur J Med Chem, 2020).

Structures are written as SMILES. ≈ marks a conversion by molar mass, not a printed value. Calls of active or inactive are those of the source. The calls are words filed in the database; no cut-off is given here.

Data set [1] relates to Mycobacterium tuberculosis. Nature of the data set: Antitubercular activity against Mycobacterium tuberculosis H37Rv measured after 7 days by resazurin microtiter assay. The note with it: 168 h, time 7 day. It counts as functional. In short, it runs like this:
(§1)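 Resazurin microtiter assay with two-fold drug dilutions in complete 7H9 broth. Exponential-phase cells are diluted to a final OD600 of 0.005 in 7H9 without Tween. Incubation is 7 days at 37°C, then 0.01% resazurin is added and plates are held 24 h more. MIC is the lowest concentration preventing the blue-to-pink change. Each MIC is determined three times in duplicate experiments.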
Background: Alamar Blue is a resazurin reagent that responds to reducing activity.

The subject of data set [2] is Mycolicibacterium smegmatis. Nature of the data set: Antibacterial activity against Mycobacterium smegmatis measured after 7 days by resazurin microtiter assay. Format: functional. The note with it: 168 h, time 7 day. The method in brief:
as §1

Another data set relates to Mycolicibacterium aurum. Nature of the data set: Antibacterial activity against Mycobacterium aurum measured after 7 days by resazurin microtiter assay. Format: functional. The note with it: 168 h, time 7 day. The method in brief:
as §1

In the next data set the test system is Mycobacterium marinum. Nature of the data set: Antibacterial activity against Mycobacterium marinum measured after 7 days by resazurin microtiter assay. It counts as functional. The settings on record: 168 h, time 7 day. In short, it runs like this:
as §1

The test system of a further data set is Pseudomonas aeruginosa. In words: Antibacterial activity against Pseudomonas aeruginosa measured after 7 days by resazurin microtiter assay. Format: functional. The note with it: 168 h, time 7 day.
A further data set relates to Acinetobacter baumannii. In words: Antibacterial activity against Acinetobacter baumannii measured after 7 days by resazurin microtiter assay. Format: functional. The settings on record: 168 h, time 7 day.
Another data set concerns Klebsiella aerogenes. In words: Antibacterial activity against Enterobacter aerogenes measured after 7 days by resazurin microtiter assay. Format: functional. The note with it: 168 h, time 7 day.
The test system of another data set is Enterobacter cloacae. Nature of the data set: Antibacterial activity against Enterobacter cloacae measured after 7 days by resazurin microtiter assay. The note with it: 168 h, time 7 day. Format: functional.
A further data set relates to Staphylococcus aureus. Nature of the data set: Antibacterial activity against Staphylococcus aureus measured after 7 days by resazurin microtiter assay. It counts as functional. The settings on record: 168 h, time 7 day.
For data set [3], the system named is Mycobacterium tuberculosis. In words: Antitubercular activity against Mycobacterium tuberculosis XDR measured after 7 days by resazurin microtiter assay. Format: functional. The note with it: 168 h, time 7 day. In short, it runs like this: as §1
Data set [4] has as its system Escherichia coli ATCC 25922. In words: Inhibition of DNA gyrase in Escherichia coli ATCC 25922 assessed as elongation of bacterial cells at 2 ug/ml measured after 1.5 hrs by DAPI/FM 4-64 staining based confocal fluorescence microscopic analysis. The note with it: dose 2.0 µg/ml. In short, it runs like this:
(§2)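 E. coli ATCC 25922 is grown in LB, and exponential cultures are treated 1.5 h at 37°C. Cells are washed in PBS, fixed 10 min in 4% PFA, and stained 20 min at room temperature with 2 µg/mL DAPI plus 1 µg/mL FM 4-64. Imaging is by confocal microscopy with a 60x oil objective.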

The subject of data set [5] is Mycolicibacterium smegmatis. Nature of the data set: Inhibition of DNA gyrase in Mycobacterium smegmatis assessed as elongation of bacterial cells at 2 ug/ml measured after 6 hrs by DAPI/FM 4-64 staining based confocal fluorescence microscopic analysis. The note with it: dose 2.0 µg/ml. The method in brief: (§3)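 M. smegmatis is grown in 7H9, and exponential cultures are treated 6 h at 37°C. Cells are fixed 10 min in 4% PFA in PBS and stained 20 min at room temperature with 2 µg/mL DAPI and 1 µg/mL FM 4-64. Imaging is by confocal microscopy with a 60x oil objective.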

For data set [6], the system named is Mycolicibacterium smegmatis. Nature of the data set: Inhibition of DNA gyrase in Mycobacterium smegmatis assessed as segmentation of bacterial cells at 2 ug/ml measured after 6 hrs by DAPI/FM 4-64 staining based confocal fluorescence microscopic analysis. The note with it: dose 2.0 µg/ml. In short, it runs like this:
as §3

For the next data set, the system named is Klebsiella pneumoniae. In words: Antibacterial activity against Klebsiella pneumoniae measured after 7 days by resazurin microtiter assay. It counts as functional. The note with it: 168 h, time 7 day.
The subject of another data set is Vero. In words: Cytotoxicity against African green monkey Vero cells assessed as reduction in cell viability measured after 24 to 48 hrs by Celltiter-glo assay. It counts as cell-based, Chlorocebus sabaeus. The settings on record: chlorocebus sabaeus, vero; time 24-48 hrs. In short, it runs like this: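 Vero cells are grown in DMEM with 10% FBS and seeded at 25000 cells/well. Compound is added at 1% final DMSO, with 24 and 48 h incubation. ATP is read by CellTiter-Glo luminescence. IC50 is the concentration giving a 50% drop in ATP signal versus the DMSO control.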

A further data set relates to Macrophage. Nature of the data set: Cytotoxicity against human macrophages assessed as reduction in cell viability measured after 6 days by Celltiter-glo assay. It counts as cell-based. The settings on record: human, macrophage, 144 h; time 6 day. The method in brief: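 Infected human macrophages, with or without drug, are incubated 6 days. Viability is checked by visual inspection and by CellTiter-Glo ATP luminescence.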
On the technique in general: Cellular ATP, detected with luciferase, serves as a proxy for viable cell number.

Data set [7] deals with Mycobacterium tuberculosis. In words: Antitubercular activity against Mycobacterium tuberculosis H37Rv infected in human macrophages assessed as intracellular bacterial load at 0.5 MIC measured after 6 days (reference value: 5.57 to 6.43 logCFU/ml). It counts as functional, Macrophage. The settings on record: time 6 day.
Data set [8] concerns Mycobacterium tuberculosis. Nature of the data set: Antitubercular activity against Mycobacterium tuberculosis H37Rv infected in human macrophages assessed as intracellular bacterial load at MIC measured after 6 days (reference value: 5.57 to 6.43 logCFU/ml). It counts as functional, Macrophage. The settings on record: time 6 day.
Data set [9] deals with Mycobacterium tuberculosis. In words: Antitubercular activity against Mycobacterium tuberculosis H37Rv infected in human macrophages assessed as intracellular bacterial load at 2 times MIC measured after 6 days (reference value: 5.57 to 6.43 logCFU/ml). Format: functional, Macrophage. The note with it: time 6 day.
Data set [10] has as its system Mycobacterium tuberculosis. Nature of the data set: Antitubercular activity against Mycobacterium tuberculosis H37Rv infected in human macrophages assessed as intracellular bacterial load at 4 times MIC measured after 6 days (reference value: 5.57 to 6.43 logCFU/ml). It counts as functional, Macrophage. The settings on record: time 6 day.
A short description of data set [11]: Solubility of compound in water. Format: physicochemical. The settings on record: buffer.
Data set [12] relates to Escherichia coli ATCC 25922. Nature of the data set: Inhibition of DNA gyrase in Escherichia coli ATCC 25922 assessed as elongation of bacterial cells at 2.5 ug/ml measured after 1.5 hrs by DAPI/FM 4-64 staining based confocal fluorescence microscopic analysis. The note with it: dose 2.5 µg/ml. The method in brief: as §2
The subject of data set [13] is Escherichia coli ATCC 25922. Nature of the data set: Inhibition of DNA gyrase in Escherichia coli ATCC 25922 assessed as appearance of filamentous bacterial cells at 2.5 ug/ml measured after 1.5 hrs by DAPI/FM 4-64 staining based confocal fluorescence microscopic analysis. The note with it: dose 2.5 µg/ml. The method in brief: as §2
The subject of data set [14] is Escherichia coli ATCC 25922. In words: Inhibition of DNA gyrase in Escherichia coli ATCC 25922 assessed as change in DNA morphology at 2.5 ug/ml measured after 1.5 hrs by DAPI/FM 4-64 staining based confocal fluorescence microscopic analysis. The settings on record: dose 2.5 µg/ml. In short, it runs like this:
as §2

Data set [15] concerns Mycolicibacterium smegmatis. In words: Inhibition of DNA gyrase in Mycobacterium smegmatis assessed as elongation of bacterial cells at 2.5 ug/ml measured after 6 hrs by DAPI/FM 4-64 staining based confocal fluorescence microscopic analysis. The note with it: dose 2.5 µg/ml. The method in brief: as §3
Data set [16] has as its system Mycolicibacterium smegmatis. In words: Inhibition of DNA gyrase in Mycobacterium smegmatis assessed as segmentation of bacterial cells at 2.5 ug/ml measured after 6 hrs by DAPI/FM 4-64 staining based confocal fluorescence microscopic analysis. The settings on record: dose 2.5 µg/ml. In short, it runs like this: as §3

Usually MIC90 stands for the lowest concentration that inhibits either 90% of growth or 90% of the strains tested, depending on the study. Regarding `CC1COc2c(N3CCN(C)CC3)c(F)cc3c(=O)c(C(=O)O)cn1c23` (stereo unspecified) [OFLOXACIN], the MIC90 in [1] was determined as 1.73 µM (≈ 0.625 µg/mL); in [2], 3.46 µM (≈ 1.25 µg/mL); in the data set on Mycolicibacterium aurum it was 3.46 µM (≈ 1.25 µg/mL); with Mycobacterium marinum it was 6.92 µM (≈ 2.5 µg/mL); against Pseudomonas aeruginosa, 6.92 µM (≈ 2.5 µg/mL); against Acinetobacter baumannii, 1.73 µM (≈ 0.625 µg/mL). The MIC90 against Klebsiella aerogenes is 0.22 µM (≈ 0.0795 µg/mL); in the data set with Enterobacter cloacae it was 6.92 µM (≈ 2.5 µg/mL); against Staphylococcus aureus it was 1.73 µM (≈ 0.625 µg/mL); in [3], 27.6 µM (≈ 9.97 µg/mL). Further, the inhibition result in data set [4], in [5] and in data set [6] was “Active” in each case.

Consider `Cn1cc(C(=O)O)c(=O)c2cc([N+](=O)[O-])c3cccnc3c21`, for which the MIC90 is 2.64 µM (≈ 0.79 µg/mL) in data set [1]; 11.2 µM (≈ 3.35 µg/mL) in data set [2]; 11.2 µM (≈ 3.35 µg/mL) with Mycolicibacterium aurum; 0.7 µM (≈ 0.209 µg/mL) against Mycobacterium marinum; more than 100 µM in the data set with Pseudomonas aeruginosa; more than 100 µM against Acinetobacter baumannii. Further, the MIC90 with Klebsiella aerogenes is 44.7 µM (≈ 13.4 µg/mL); in the data set on Enterobacter cloacae, more than 275 µM; against Staphylococcus aureus, 22.4 µM (≈ 6.69 µg/mL); in the data set with Klebsiella pneumoniae, more than 275 µM; in [3] it was 2.64 µM (≈ 0.79 µg/mL). Moreover, the Activity result was “Non-Toxic” with Vero; “Non-Toxic” with Macrophage; 3.78 log10CFU/ml in data set [7]; 3.65 log10CFU/ml in data set [8]; 2.77 log10CFU/ml in data set [9]; 3.01 log10CFU/ml in data set [10]. Moreover, the solubility result in data set [11] was “Insoluble”. Further, the inhibition entry in data set [12], in data set [13], in [14], in data set [15] and in [16] was “Active” each time.
